Assay outcomes (PubChem)
Autophagy mod = alters autophagy in cells. MEF GFP-LC3 puncta imaging; test concentration mostly 10 µM. calls only at 10 µM (by protocol). actives 0.98% (n = 190,000);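 active = percentage of spot-positive cells more than 3 SD above its plate mean, without a fluorescence outlier flag or 80% toxicity; inconclusive = no clear call, values can overlap the other calls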;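 note: spot-positive cell cutoff set from DMSO-treated cells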
ABCB1 block = human ABCB1 inhibition, ABCG2 as counter-screen | CCRF-Adr cells, JC-1 efflux, flow cytometry | inhibition, % at 6.6 µM | actives 0.067% (n = 190,000) | AID 1326; in the data active = inhibition above about 40%;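 note: 0% = vehicle and 100% = reference inhibitor; higher value means more JC-1 retained so stronger ABCB1 efflux block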
ROMK mod = modulators of human ROMK potassium channel; B-score at 10 µM; Tet-inducible ROMK, thallium flux fluorescence; actives lie on both sides; actives 2% (n = 130,000);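 active = signal ratio slope over the read window, or its plate-corrected B-score, at least 3 SD from the plate mean, either direction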;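 note: B-score of the F/F0 ratio slope over 7 to 12 s after thallium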
Target sequence (P48048 whole entry, looked up): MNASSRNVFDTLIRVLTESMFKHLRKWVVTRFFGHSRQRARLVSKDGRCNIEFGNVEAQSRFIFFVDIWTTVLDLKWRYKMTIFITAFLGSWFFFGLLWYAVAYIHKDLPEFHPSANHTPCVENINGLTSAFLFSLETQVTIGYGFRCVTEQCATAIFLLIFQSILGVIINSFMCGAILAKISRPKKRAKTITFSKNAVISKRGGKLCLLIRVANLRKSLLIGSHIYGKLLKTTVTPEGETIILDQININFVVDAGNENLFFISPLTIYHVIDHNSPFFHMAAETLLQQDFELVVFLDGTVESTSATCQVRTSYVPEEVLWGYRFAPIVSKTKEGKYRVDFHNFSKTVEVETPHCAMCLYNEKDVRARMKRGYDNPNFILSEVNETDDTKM
ABCG2 block = human ABCG2 inhibition, ABCB1 as counter-screen | Q9UNQ0 | IgMXP3 cells, JC-1 efflux, flow cytometry | inhibition, % at 6.6 µM | actives 0.1% (n = 190,000) | AID 1325;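 active = inhibition above 80%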;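 note: 0% = DMSO and 100% = nicardipine control wells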
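Incubation: cells with compound and JC-1, 10 min at 25 °C, rotating, no wash / Test system: IgMXP3 (ABCG2) plus far-red-tagged CCRF-Adr (ABCB1) cells / Compound dosing: one concentration, 6.6 µM final / Also added: JC-1 fluorescent substrate / Evaluation: efflux inhibition in percent versus controls / Detection: flow cytometry, 530 nm JC-1 signal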
SDO1 yeast rescue = compounds rescuing growth of sdo1-depleted yeast, bone marrow failure model; S. cerevisiae sdo1-depleted JHY4D growth rescue, OD600 30 h; active compounds read high; pdr5 snq2 efflux-pump mutant strain; z-score at 10 µM; actives 0.21% (n = 140,000);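 active = z-score above 3 at both the 24 hr and the 30 hr optical density reads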;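 note: z-score against mean and SD of all compound wells on the same plate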
Insulin prom up = MIN6 insulin promoter up-regulation | actives 0.3% (n = 190,000) | z-score at 5 µM | MIN6 insulin promoter-GFP reporter, high-content imaging; active compounds read high;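 active = z-score above 3 at 5 µM with at least 500 cells counted in the well; inconclusive = wells under 500 cells, flagged as cytotoxic or low count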
* hit, by the source's call; i = inactive; ? = inconclusive; nt = no result given; + = active, no number. The list is not random: actives were taken first. Their share in the collection is about 2.3%.

SMILES	Autophagy mod	ABCB1 block	ROMK mod	ABCG2 block	SDO1 yeast rescue	Insulin prom up
O=C(CSc1ncn[nH]1)NC1CC2CCC1C2 (stereo not drawn)	+	0	nt	1	1.7	1.2
CC(C)OCCCNC(=O)C1CCC(CNS(=O)(=O)c2ccc(Cl)cc2)CC1 (stereo not drawn)	i	1	0.26	0	-0.04	0.91
O=C(Oc1cccnc1)c1ccc([N+](=O)[O-])cc1	i	1	-1.4	10	0.39	0.34
O=C1/C(=C/c2cccnc2)Sc2ccccc21	i	0	-4.5*	1	-1.2	-0.3
O=S1(=O)C=C(Sc2nc3ccccc3s2)c2ccccc21	+	0	nt	0	-2.5	-0.19
Cc1ccc2nc3cc([N+](=O)[O-])cc([N+](=O)[O-])c3cc2c1	+	-1	-2	-1	nt	nt
O=C(NCc1cccs1)C1CC(c2ccccc2O)=NO1 (stereo not drawn)	i	-1	nt	0	-0.18	-1.3
COc1ccc(N(C(=O)Cc2cccs2)C2C=CS(=O)(=O)C2)cc1 (stereo not drawn)	i	2	nt	3	nt	3.1*
Cc1cccc(N2C(=O)C(Oc3ccc(Cl)cc3Cl)C2C=O)c1C (stereo not drawn)	i	3	-4.9*	7	-1.7	-0.7
CCCCNC(=O)C1CC(=O)N(C2CCCCC2)C1 (stereo not drawn)	i	0	nt	4	0.22	3*
C=CCn1c(SCC(=O)c2c(C)[nH]c3ccccc23)nnc1-c1ccncc1	i	1	0.64	17	nt	0.29
CCN(CC)S(=O)(=O)c1cc([N+](=O)[O-])ccc1N=Nc1c(O)[nH]c2ccccc12	+	0	-0.46	-1	1.2	nt
Cc1ccc(C)c(NC(=S)Nc2ccc(S(=O)(=O)Nc3ncccn3)cc2)c1	+	0	nt	-1	0.39	nt
Cn1nccc1NC(=O)Nc1cccc(Cl)c1Cl	nt	nt	-0.3	nt	nt	nt
CC(C)n1c(Nc2ccccc2)nc2ccccc21	i	1	-3.2*	2	0.65	1.1
CCC(=O)c1ccc(OCC(=O)NC2(C#N)CCCCC2)cc1	i	-1	-0.63	17	nt	nt
N#C/C(=C\c1ccc(OC(F)F)cc1)C(=O)N1CCCCC1	nt	nt	nt	nt	nt	-0.25
O=C(NCc1nc2ccccc2[nH]1)C1=C[C@@H](c2ccc3c(c2)OCO3)C[C@@H](OCc2ccc(CO)cc2)O1	nt	nt	nt	nt	nt	-0.57
O=C(CCn1c2c(c3ccccc31)CCCC2)NNC(=O)c1ccccc1[N+](=O)[O-]	i	1	nt	16	1.5	0.35
CC1CN(C)C(C)c2c1oc1ccc([N+](=O)[O-])cc21 (stereo not drawn)	+	0	-0.2	0	nt	-0.23
O=C(C1=C[C@@H](c2ccc(C(F)(F)F)cc2)C[C@@H](OCc2ccc(CO)cc2)O1)N1CCN(Cc2ccccc2)CC1	i	3	nt	10	nt	nt
CCC(C)(C)C1CCC(=NNC(=S)Nc2cccnc2)CC1 (stereo not drawn)	i	1	-0.21	2	nt	-0.29
C=CCN1C(=O)/C(=C/C=C2/N(CC)c3ccc(S(=O)(=O)N(C)C)cc3N2CC)SC1=S	+	-1	nt	-1	nt	nt
Cc1cccc(Oc2nccc(C(F)(F)F)c2C(=O)Nc2ccc(F)cc2F)c1	nt	nt	nt	nt	nt	3.6*
CCCc1nn(C)c(C(=O)Nc2cccc3ccccc23)c1Cl	+	1	nt	10	-0.92	-0.33
SMILES	Autophagy mod	ABCB1 block	ROMK mod	ABCG2 block	SDO1 yeast rescue	Insulin prom up
N#Cc1c(-c2ccccc2)nc(SCC(=O)N2c3ccccc3Sc3ccccc32)[nH]c1=O	nt	nt	nt	nt	nt	0.09
Cc1cc(NC(=O)CSc2nc3c(sc4ccccc43)c(=O)n2CCCN2CCOCC2)n[nH]1	+	0	-0.09	3	1.1	0.16
OC(CNCc1ccc(Cl)cc1)C(F)(F)F (stereo not drawn)	i	0	0.65	0	nt	0.29
Cc1cc(C)c(C#N)c(SCC(=O)c2cc(C)n(CCc3ccccc3)c2C)n1	i	1	nt	5	0.7	-0.67
CCN=C1SC(C(=O)Nc2ccc(OC)cc2)CC(=O)N1CC (stereo not drawn)	i	0	nt	2	nt	-0.6
Cc1cccc(OCCC(=O)NCC(=O)Nc2cccc(C)c2C)c1	i	0	nt	3	0.64	0.36
COc1ccc(C(=O)N(C)c2c(C)n(C)n(-c3ccccc3)c2=O)cc1OC	+	1	0.14	3	nt	0.2
CON/C=N/C(=S)Nc1ncc(C(F)(F)F)cc1Cl	i	0	5.4*	12	nt	-0.19
C/C(=N\NC(=S)NC1CCCCC1)c1cccc(Br)c1	i	0	nt	42	-0.7	-0.03
